Measured values gathered from unrelated publications.
Lines come from different studies, so protocols differ.
Target: Proto-oncogene tyrosine-protein kinase Src (SRC, Homo sapiens, UniProt P12931)

CO[C@H]1CC[C@H](CNc2ccc(S(=O)(=O)NC(=O)c3ccc(N4CCN(CC5=C(c6ccc(Cl)cc6)CC(C)(C)CC5)CC4)cc3Oc3cnc4[nH]ccc4c3)cc2[N+](=O)[O-])CC1 — remaining binding (cell-free assay, competition with immobilised ligand; 1 µM): 78%
CN(C)C1CCN(CC#Cc2nn(C3CCCC3)c3nc(NCc4ccccc4)ncc23)C1 (stereo not shown) — inhibition (enzyme activity, inhibitor, FRET; 10 µM): 41%
CSc1nc(C)c(-c2ccnc(Nc3ccc(N4CCOCC4)cc3)c2)[nH]1 — inhibition (enzyme activity, inhibitor; 10 µM): 12.5%
C=CC(=O)Nc1cc(Nc2nccc(Nc3cc(Cl)c(F)cc3C(C)(C)O)n2)c(OC)cc1N1CC[C@@H](N(C)C)C1 — inhibition (enzyme activity, inhibitor; 1 µM): 18%
Cc1ccc(NC(=O)c2ccc(C)c(C(F)(F)F)c2)cc1C#Cc1nn(C2CCC(O)CC2)c2ncnc(N)c12 (stereo not shown) — remaining signal (cell-free assay; 10 µM): 0%
CNC(=O)c1ccc(Nc2ncc(C(F)(F)F)c(NCc3nccnc3N(C)S(C)(=O)=O)n2)cc1 — remaining binding (cell-free assay, competition with immobilised ligand; 0.1 µM): 79%
O=C1c2ccccc2-c2n[nH]c3cccc1c23 — activity vs control (enzyme activity, inhibitor; 0.5 µM): 97.6%
Cn1nc(C(F)(F)F)cc1-c1cnc(N2CCc3cc(S(=O)(=O)Nc4c(F)cc(Cl)cc4F)cc(N4CCCC4=O)c32)nc1 — remaining binding (cell-free assay, competition with immobilised ligand; 1 µM): 100%
COc1cc2ncnc(Nc3cccc(Cl)c3)c2cc1OC — remaining signal (cell-free assay; 0.5 µM): 71.9%
COc1cccc2c(NCc3ccccc3)nc(-n3c(N)nc4ccccc43)nc12 — inhibition (target engagement in cells, inhibitor, chemoproteomics; 20 mM): -15.5%
CCC(=O)Nc1ccc2ncnc(Nc3cccc(Br)c3)c2c1 — remaining signal (cell-free assay, inhibitor; 0.5 µM): 93.6%
FC(F)(F)Oc1cccc(-c2cnc3ccc(-c4ccncc4)nn23)c1 — activity vs control (enzyme activity, inhibitor, radiometric; 5 µM): 45%
CCCS(=O)(=O)Nc1ccc(F)c(C(=O)c2c[nH]c3ncc(-c4ccc(Cl)cc4)cc23)c1F — inhibition (enzyme activity, inhibitor; 1 µM): < 20%
Cc1noc([C@H]2C[C@@H](c3ccc(C(F)(F)F)cc3)CN(C(=O)N3CCS(=O)(=O)C3)C2)n1 — remaining binding (cell-free assay, competition with immobilised ligand; 1 µM): 96%
COc1cc2ncnc(N3CCN(C(=O)Nc4ccc(Oc5ccccc5)cc4)CC3)c2cc1OC — remaining signal (cell-free assay; 0.5 µM): 102%
O=C1CCc2cc(Nc3cc(OC4CCOCC4)c([N+](=O)[O-])cc3Cl)ccc2N1 — remaining binding (cell-free assay, competition with immobilised ligand; 1 µM): 100%
COc1cc2ncnc(Nc3ccc(Oc4ccccc4)c(C)c3C)c2cc1OC — inhibition (enzyme activity, inhibitor; 1 µM): 78%
Cc1cc(NC(=O)c2cccc(S(F)(F)(F)(F)F)c2)cc(-n2ccn3nc(-c4cccnc4)cc23)c1 — remaining binding (cell-free assay, competition with immobilised ligand; 1 µM): 100%
Cc1ccc(Nc2nccc(N(C)c3ccc4c(C)n(C)nc4c3)n2)cc1S(N)(=O)=O — inhibition (enzyme activity, inhibitor; 10 µM): 89%
